Key:
Mu-type opioid receptor = Mu-type opioid receptor (Rattus norvegicus, UniProt P33535); assay: Binding affinity against opioid receptor mu in rats by displacing [3H]-DAGO
Cavia porcellus = species: Cavia porcellus; assay: Concentration required to inhibit electrically induced twitch by 50% in guinea pig ileum(GPI).; assay type: functional
[1] = molecular target: Delta-type opioid receptor (Rattus norvegicus, UniProt P33533); assay: Binding affinity against opioid receptor delta in rats by displacing [3H]DPDPE
Sequence of Delta-type opioid receptor (P33533 whole entry): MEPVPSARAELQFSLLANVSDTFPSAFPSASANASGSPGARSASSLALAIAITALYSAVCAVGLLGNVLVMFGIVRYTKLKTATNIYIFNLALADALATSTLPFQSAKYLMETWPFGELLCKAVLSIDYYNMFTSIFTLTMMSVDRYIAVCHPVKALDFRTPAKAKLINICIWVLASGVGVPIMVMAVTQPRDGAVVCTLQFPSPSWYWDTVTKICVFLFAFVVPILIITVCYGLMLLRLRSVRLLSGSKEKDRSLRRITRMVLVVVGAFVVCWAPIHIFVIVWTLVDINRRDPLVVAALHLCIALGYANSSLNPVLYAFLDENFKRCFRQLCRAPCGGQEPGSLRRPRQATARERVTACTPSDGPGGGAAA

Mus musculus = species: Mus musculus; assay: Concentration required to inhibit electrically induced twitch by 50% in mouse vas deferens(MVD).; assay type: functional
How it was run: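 Mouse vas deferens field-stimulated at 0.1 Hz, 1 ms, 40 V; twitch recorded with an isometric transducer. Peptide doses added to the aerated bath, with three to four washes at 10-min intervals between doses. IC50 from log-dose curves, normalized against a dermorphin or morphine standard run on each tissue.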

Sequence of Mu-type opioid receptor (P33535 whole entry): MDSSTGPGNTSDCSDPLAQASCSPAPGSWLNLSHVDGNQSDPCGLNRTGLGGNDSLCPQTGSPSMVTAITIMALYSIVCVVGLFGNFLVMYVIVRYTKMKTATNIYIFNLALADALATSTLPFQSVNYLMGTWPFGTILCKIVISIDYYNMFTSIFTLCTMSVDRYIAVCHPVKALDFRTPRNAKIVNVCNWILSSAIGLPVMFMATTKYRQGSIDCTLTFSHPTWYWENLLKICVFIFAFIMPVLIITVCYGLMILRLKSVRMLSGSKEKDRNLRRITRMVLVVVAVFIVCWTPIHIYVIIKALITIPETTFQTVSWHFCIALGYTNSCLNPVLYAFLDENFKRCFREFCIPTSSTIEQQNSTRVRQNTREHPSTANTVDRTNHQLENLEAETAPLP

Compound	Ki (Mu-type opioid receptor)	IC50 (Cavia porcellus)	Ki [1]	IC50 (Mus musculus)
CC(C)[C@H](NC(=O)[C@H](CC(=O)O)NC(=O)[C@H](Cc1ccc(Br)cc1)NC(=O)[C@@H](C)NC(=O)[C@@H](N)Cc1ccc(O)cc1)C(=O)N[C@H](C(=O)NCC(N)=O)C(C)C	4.79 µM	7 µM	0.00239 µM	0.0011 µM
CC(C)[C@H](NC(=O)[C@H](CC(=O)O)NC(=O)[C@H](Cc1ccc(N)cc1)NC(=O)[C@@H](C)NC(=O)[C@@H](N)Cc1ccc(O)cc1)C(=O)N[C@H](C(=O)NCC(N)=O)C(C)C	0.506 µM	> 10 µM	0.0339 µM	1.1 µM
CC(C)[C@H](NC(=O)[C@H](CCC(=O)O)NC(=O)[C@H](Cc1ccc(N)cc1)NC(=O)[C@@H](C)NC(=O)[C@@H](N)Cc1ccc(O)cc1)C(=O)N[C@H](C(=O)NCC(N)=O)C(C)C	2.46 µM	> 10 µM	0.0481 µM	0.3 µM
CC(C)[C@H](NC(=O)[C@H](CC(=O)O)NC(=O)[C@H](Cc1ccc(I)cc1)NC(=O)[C@@H](C)NC(=O)[C@@H](N)Cc1ccc(O)cc1)C(=O)N[C@H](C(=O)NCC(N)=O)C(C)C	1.41 µM	> 10 µM	0.00162 µM	0.017 µM
CC(C)[C@H](NC(=O)[C@H](CC(=O)O)NC(=O)[C@H](Cc1ccc([N+](=O)[O-])cc1)NC(=O)[C@@H](C)NC(=O)[C@@H](N)Cc1ccc(O)cc1)C(=O)N[C@H](C(=O)NCC(N)=O)C(C)C	2.39 µM	> 10 µM	0.0718 µM	1.2 µM
CC(C)[C@H](NC(=O)[C@H](CCC(=O)O)NC(=O)[C@H](Cc1ccc([N+](=O)[O-])cc1)NC(=O)[C@@H](C)NC(=O)[C@@H](N)Cc1ccc(O)cc1)C(=O)N[C@H](C(=O)NCC(N)=O)C(C)C	1.43 µM	> 10 µM	0.101 µM	0.43 µM
CC(C)[C@H](NC(=O)[C@H](CC(=O)O)NC(=O)[C@H](Cc1ccc(F)cc1)NC(=O)[C@@H](C)NC(=O)[C@@H](N)Cc1ccc(O)cc1)C(=O)N[C@H](C(=O)NCC(N)=O)C(C)C	0.554 µM	1.1 µM	0.00051 µM	0.0035 µM
CC(C)[C@H](NC(=O)[C@H](CC(=O)O)NC(=O)[C@H](Cc1ccc(Cl)cc1)NC(=O)[C@@H](C)NC(=O)[C@@H](N)Cc1ccc(O)cc1)C(=O)N[C@H](C(=O)NCC(N)=O)C(C)C	0.287 µM	1.8 µM	0.00158 µM	0.00016 µM
CC(C)[C@H](NC(=O)[C@H](CC(=O)O)NC(=O)[C@H](Cc1ccccc1)NC(=O)[C@@H](C)NC(=O)[C@@H](N)Cc1ccc(O)cc1)C(=O)N[C@H](C(=O)NCC(N)=O)C(C)C [DELTORPHIN C]	0.272 µM	0.42 µM	0.00024 µM	0.00014 µM
CC(C)[C@H](NC(=O)[C@H](CCC(=O)O)NC(=O)[C@H](Cc1ccccc1)NC(=O)[C@H](C)NC(=O)[C@@H](N)Cc1ccc(O)cc1)C(=O)N[C@H](C(=O)NCC(=O)O)C(C)C [DELTORPHINE II]		5.2 µM	0.00012 µM	0.00075 µM

— ChEMBL document CHEMBL1126113, “Para-substituted Phe3 deltorphin analogues: enhanced selectivity of halogenated derivatives for delta opioid receptor sites” (J Med Chem, 1992)
